Converted amounts (≈) assume the structure as drawn.
Legend:
[1] = Inhibition of Slackia exigua KARI
[2] = Selectivity ratio of IC50 for Mycobacterium tuberculosis KARI to IC50 for Slackia exigua KARI
[3] = Inhibition of Mycobacterium tuberculosis KARI using 2-acetolactate as substrate preincubated for 30 mins in presence of Mg2+ and NADPH followed by substrate addition by Morrison's equation analysis
Method in brief: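 0.27 μM MtKARI preincubated 30 min at 25 °C with inhibitor, 50 μM NADPH and 50 mM Mg²⁺ in 0.1 M Tris-HCl pH 8. Reaction started with 200 μM 2-acetolactate, and A340 decrease followed for 5 min. Compounds above 80% inhibition at 100 μM were retested at 1 nM−100 μM. Ki from Morrison equation fit.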

[4] = tested on: Mycobacterium tuberculosis; assay: Antimycobacterial activity against Mycobacterium tuberculosis H37Ra assessed as reduction in bacterial growth incubated for 5 days by resazurin dye based assay; assay type: functional; settings: 120 h, time 5 day
Method in brief: (§1)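 REMA in defined minimal medium (KH2PO4, Na2HPO4, L-asparagine, ferric ammonium citrate, MgSO4, CaCl2, ZnSO4, 0.1% glycerol) at 37 °C. Compounds 2-fold serially diluted from 30 μM. Fluorescence (ex 530/em 590 nm) read 24 h after resazurin.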

[5] = Selectivity ratio of MIC for antimycobacterial activity against Mycobacterium tuberculosis H37Ra in presence of BCAA to MIC for antimycobacterial activity against Mycobacterium tuberculosis H37Ra in absence of BCAA; assay type: functional
[6] = tested on: Mycobacterium tuberculosis; assay: Antimycobacterial activity against Mycobacterium tuberculosis H37Rv assessed as reduction in bacterial growth incubated for 5 days by resazurin dye based assay; assay type: functional; settings: 120 h, time 5 day; method in brief: as §1
[7] = tested on: Mycobacterium tuberculosis; assay: Antimycobacterial activity against Mycobacterium tuberculosis H37Ra assessed as reduction in bacterial growth incubated for 5 days in presence of BCAA by resazurin dye based assay; assay type: functional; settings: 120 h, time 5 day
Method in brief: (§2)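 REMA as for the unsupplemented assay, but with medium supplemented with 1 mM each of leucine, isoleucine and valine. Defined minimal medium at 37 °C. Log-phase inoculum at final OD 0.001 (H37Ra) or 0.003 (H37Rv). 2-fold dilutions from 30 μM. Resazurin fluorescence (530/590 nm) read after 24 h.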

[8] = Selectivity index, ratio of MIC for antimycobacterial activity against Mycobacterium tuberculosis H37Rv in presence of BCAA to MIC for antimycobacterial activity against Mycobacterium tuberculosis H37Rv in absence of BCAA; assay type: functional
[9] = tested on: Mycobacterium tuberculosis; assay: Antimycobacterial activity against Mycobacterium tuberculosis H37Rv assessed as reduction in bacterial growth incubated for 5 days in presence of BCAA by resazurin dye based assay; assay type: functional; settings: 120 h, time 5 day; method in brief: as §2
RAW264.7 = assay: Cytotoxicity against mouse RAW264.7 cells up to 100 uM incubated for 24 to 48 hrs by MTT assay; assay type: cell-based; settings: time 24-48 hrs
Method in brief: (§3)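 Cells grown to 80% confluency, RAW 264.7 and HEK293 in DMEM, SW620 in RPMI, each with 10% FBS and 1 mM nonessential amino acids. Seeded at 2×10⁵ (RAW 264.7), 5×10³ (HEK293) or 2×10³ (SW620) per well and held 24−48 h at 37 °C, 5% CO2. Twofold dilutions added at 1% DMSO final, then overnight incubation. MTT 3 h, DMSO solubilisation, A570.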

HEK293 = assay: Cytotoxicity against human HEK293 cells up to 50 uM incubated for 24 to 48 hrs by MTT assay; assay type: cell-based; settings: time 24-48 hrs; method in brief: as §3
SW-620 = assay: Cytotoxicity against human SW-620 cells up to 50 uM incubated for 24 to 48 hrs by MTT assay; assay type: cell-based; settings: time 24-48 hrs; method in brief: as §3
[10] = tested on: Mycobacterium tuberculosis; assay: Potency index, ratio of IC50 for IpOHA to IC50 for test compound for inhibition of Mycobacterium tuberculosis KARI using 2-acetolactate as substrate
[11] = Inhibition of Mycobacterium tuberculosis KARI expressed in Escherichia coli BL21 using 2-acetolactate as substrate in presence of NADPH by spectrophotometric analysis
[12] = Inhibition of Escherichia coli KARI using acetolactate as substrate assessed as slow and tight binding by measuring steady-state inhibition constant in presence of NADPH by spectrophotometric analysis
[13] = Inhibition of Escherichia coli KARI using acetolactate as substrate assessed as slow and tight binding by measuring initial inhibition constant in presence of NADPH by spectrophotometric analysis

**Q.** Which results are given for `O=C(O)C(=O)N(O)C1CCCCC1`?
**A.** Ki [1]: 8.5 nM; Ratio IC50 [2]: 25; Ki [3]: 39.6 nM

**Q.** For `O=C(O)C(=O)N(C1CCCCC1)C1CCCCC1`, which Ki [3] is on record?
**A.** The Ki was over 20000 nM.

**Q.** With `CCOC(=O)C(=O)N(O)C1CCNCC1` as the compound, how does the Ki [3] read?
**A.** Its Ki is 3080 nM.

**Q.** With `CCCCCCCCCCCCCCCCCCOC(=O)C(=O)N(O)C1CCCC1` as the compound, how does the MIC90 [4] read?
**A.** The MIC90 was over 30 µM.

**Q.** Which Ki [3] does the source give for `CCOC(=O)C(=O)N(O)C1CCCCC1` here?
**A.** Its Ki is 1020 nM.

**Q.** With `CCOC(=O)C(=O)N(O)C1CCCC1` as the compound, how does the Ki [3] read?
**A.** Its Ki is 32.2 nM.

**Q.** With `CCCCCCCCOC(=O)C(=O)N(O)C1CCCC1` as the compound, how does the MIC90 [4] read?
**A.** Its MIC90 is 6.34 µM (≈ 1.81 µg/mL).

**Q.** And the Selectivity ratio [5]?
**A.** The Selectivity ratio was 3.

**Q.** And the MIC90 [6]?
**A.** Its MIC90 is 2.32 µM (≈ 0.662 µg/mL).

**Q.** And the MIC90 [7]?
**A.** The MIC90 was 24.9 µM.

**Q.** What about the Selectivity ratio [8] of the same compound?
**A.** The Selectivity ratio was 6.

**Q.** What about the MIC90 [9] of the same compound?
**A.** The MIC90 was 18.9 µM.

**Q.** With `CC(c1ccccc1)N(O)C(=O)C(=O)O` (stereo not drawn) as the compound, how does the Ki [1] read?
**A.** The Ki was 193 nM.

**Q.** What about the Ratio IC50 [2] of the same compound?
**A.** Its Ratio IC50 is 2.

**Q.** And the Ki [3]?
**A.** The Ki was 97.7 nM.

**Q.** Which MIC90 [4] does the source give for `CCCCCCCCCCCCOC(=O)C(=O)N(O)C1CCCC1` here?
**A.** Its MIC90 is 4.99 µM (≈ 1.7 µg/mL).

**Q.** And the Selectivity ratio [5]?
**A.** The Selectivity ratio was 3.

**Q.** What about the MIC90 [6] of the same compound?
**A.** Its MIC90 is 2.97 µM (≈ 1.01 µg/mL).

**Q.** And the MIC90 [7]?
**A.** Its MIC90 is 14.1 µM.

**Q.** And the Selectivity ratio [8]?
**A.** The Selectivity ratio was 6.

**Q.** What about the MIC90 [9] of the same compound?
**A.** Its MIC90 is 17.2 µM.

**Q.** With `CCOC(=O)C(=O)N(CC)CC` as the compound, how does the Ki [3] read?
**A.** The Ki was over 20000 nM.

**Q.** With `CCOC(=O)C(=O)NCc1ccccc1` as the compound, how does the Ki [3] read?
**A.** The Ki was over 20000 nM.

**Q.** Which Ki [3] does the source give for `CCN(CC)C(=O)C(=O)O` here?
**A.** Its Ki is over 20000 nM.

**Q.** With `CCOC(=O)C(=O)N(O)C(C)CC(C)C` (stereo not drawn) as the compound, how does the Ki [3] read?
**A.** The Ki was 2660 nM.

**Q.** Which Ki [3] does the source give for `COC(=O)CC(=O)N(O)C1CCCC1` here?
**A.** The Ki was over 20000 nM.

**Q.** For `CCCCCCCCCCOC(=O)C(=O)N(O)C1CCCC1`, which Activity (RAW264.7) is on record?
**A.** Its Activity is “Non-Toxic”.

**Q.** And the MIC90 [4]?
**A.** Its MIC90 is 3.01 µM (≈ 0.943 µg/mL).

**Q.** And the Selectivity ratio [5]?
**A.** Its Selectivity ratio is 3.

**Q.** And the MIC90 [6]?
**A.** Its MIC90 is 2.45 µM (≈ 0.768 µg/mL).

**Q.** What about the MIC90 [7] of the same compound?
**A.** The MIC90 was 15.3 µM.

**Q.** What about the Selectivity ratio [8] of the same compound?
**A.** The Selectivity ratio was 6.

**Q.** What about the Activity (HEK293) of the same compound?
**A.** Its Activity is “Non-Toxic”.

**Q.** And the MIC90 [9]?
**A.** The MIC90 was 15.2 µM.

**Q.** And the Activity (SW-620)?
**A.** The Activity was “Non-Toxic”.

**Q.** Which Ki [1] does the source give for `O=C(O)C(=O)N(O)C1CCCC1` here?
**A.** Its Ki is 8.5 nM.

**Q.** What about the Ratio IC50 [10] of the same compound?
**A.** Its Ratio IC50 is 5.

**Q.** What about the MIC90 [6] of the same compound?
**A.** The MIC90 was 219 µM (≈ 37.9 µg/mL).

**Q.** And the Ki [3]?
**A.** Its Ki is 19.7 nM.

**Q.** For `CC(C)CC(C)N(O)C(=O)C(=O)O` (stereo not drawn), which Ki [3] is on record?
**A.** Its Ki is 660 nM.

**Q.** Which Ki [3] does the source give for `CC(C)NC(=O)C(=O)O` here?
**A.** The Ki was over 20000 nM.

**Q.** With `CCOC(=O)C(=O)N(O)C1CCN(C(=O)OC(C)(C)C)CC1` as the compound, how does the Ki [3] read?
**A.** Its Ki is over 20000 nM.

**Q.** For `O=C(O)CC(=O)N(O)C1CCCC1`, which Ki [3] is on record?
**A.** The Ki was over 20000 nM.

**Q.** Which Ki [3] does the source give for `CCOC(=O)C(=O)N(O)C(C)c1ccccc1` (stereo not drawn) here?
**A.** Its Ki is 152 nM.

**Q.** With `CCOC(=O)C(=O)N(C1CCCCC1)C1CCCCC1` as the compound, how does the Ki [3] read?
**A.** Its Ki is over 20000 nM.

**Q.** Which Ki [11] does the source give for `CC(C)N(O)C(=O)C(=O)O` here?
**A.** Its Ki is 97.7 nM.

**Q.** And the Ki [12]?
**A.** Its Ki is 0.09 nM.

**Q.** What about the Ki [13] of the same compound?
**A.** Its Ki is 160 nM.

**Q.** Which Ki [3] does the source give for `CC(C)CNC(=O)C(=O)O` here?
**A.** Its Ki is over 20000 nM.

**Q.** For `O=C(O)C(=O)NCc1ccccc1`, which Ki [3] is on record?
**A.** The Ki was over 20000 nM.

**Q.** For `CCCCCCOC(=O)C(=O)N(O)C1CCCC1`, which MIC90 [4] is on record?
**A.** The MIC90 was over 30 µM.
